Data published in ChEMBL document CHEMBL1141780, “Diterpenoid, steroid, and triterpenoid agonists of liver X receptors from diversified terrestrial plants and marine sources” (J Nat Prod, 2005).
The source made the active and inactive calls. The calls are words filed in the database; no cut-off is given here.

Key:
[1] = biological target: T1, Oxysterols receptor LXR-beta (Homo sapiens) (UniProt P55055); conditions: BL21
T1 sequence (whole entry): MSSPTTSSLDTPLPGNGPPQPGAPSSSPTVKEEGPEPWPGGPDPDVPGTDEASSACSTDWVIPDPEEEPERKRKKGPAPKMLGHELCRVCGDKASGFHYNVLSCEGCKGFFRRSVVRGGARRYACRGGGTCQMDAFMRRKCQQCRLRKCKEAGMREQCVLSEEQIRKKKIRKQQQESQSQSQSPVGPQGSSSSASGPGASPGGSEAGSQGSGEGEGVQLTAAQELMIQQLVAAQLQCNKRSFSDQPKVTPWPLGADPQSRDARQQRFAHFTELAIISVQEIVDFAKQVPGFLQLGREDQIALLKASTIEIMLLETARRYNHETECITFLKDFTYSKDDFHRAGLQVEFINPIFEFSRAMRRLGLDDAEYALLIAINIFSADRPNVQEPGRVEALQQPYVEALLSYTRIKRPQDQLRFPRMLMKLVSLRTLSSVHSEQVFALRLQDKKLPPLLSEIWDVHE

[2] = biological target: T2, Oxysterols receptor LXR-alpha (Homo sapiens, UniProt Q13133); assay: Agonist activity at human recombinant LXRalpha expressed in Escherichia coli BL21 cells assessed as association of recombinant SRC1 to LXRalpha ligand binding domain by HTRF assay
T2 sequence (Q13133 whole entry): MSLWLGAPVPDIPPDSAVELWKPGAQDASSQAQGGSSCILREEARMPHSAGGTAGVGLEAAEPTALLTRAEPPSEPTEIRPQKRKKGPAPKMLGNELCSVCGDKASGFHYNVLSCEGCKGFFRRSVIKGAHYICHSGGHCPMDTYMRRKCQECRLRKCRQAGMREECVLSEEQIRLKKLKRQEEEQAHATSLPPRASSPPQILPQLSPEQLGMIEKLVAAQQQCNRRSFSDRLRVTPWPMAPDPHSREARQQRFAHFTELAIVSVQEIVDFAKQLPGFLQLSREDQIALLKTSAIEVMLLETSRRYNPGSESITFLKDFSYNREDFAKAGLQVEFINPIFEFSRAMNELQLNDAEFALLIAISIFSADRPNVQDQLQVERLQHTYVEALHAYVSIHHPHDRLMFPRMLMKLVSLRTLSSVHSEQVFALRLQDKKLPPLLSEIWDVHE

[3] = biological target: T1, Oxysterols receptor LXR-beta (Homo sapiens); assay: Agonist activity at human recombinant LXRbeta expressed in Escherichia coli BL21 cells assessed as association of recombinant SRC1 to LXRbeta ligand binding domain at 10 uM by HTRF assay
[4] = biological target: T3, Oxysterols receptor LXR-beta (Homo sapiens, UniProt P55055); assay: Agonist activity at human recombinant LXRbeta expressed in Escherichia coli BL21 cells assessed as association of recombinant SRC1 to LXRbeta ligand binding domain by HTRF assay
T3 sequence (P55055 whole entry): T1 sequence (whole entry)

[5] = biological target: T4, Oxysterols receptor LXR-alpha (Homo sapiens) (UniProt Q13133); assay: Activity of human recombinant LXRalpha ligand binding domain-mediated transcriptional activity in human HEK293 cells with Gal4 reporter plasmid at 2.2 uM by luciferase reporter assay; assay type: cell-based
T4 sequence (whole entry): T2 sequence (Q13133 whole entry)
Procedure, shortened: (§1)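 Cell-based transactivation in HEK-293 cells with chimeric constructs: yeast Gal4 DNA-binding domain fused to the hinge region and LBD of LXRα or LXRβ. Agonist activity is read as fold induction over DMSO control.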

[6] = biological target: T4, Oxysterols receptor LXR-alpha (Homo sapiens); assay: Activity of human recombinant LXRalpha ligand binding domain-mediated transcriptional activity in human HEK293 cells with Gal4 reporter plasmid at 30 uM by luciferase reporter assay; assay type: cell-based
Procedure, shortened: as §1

[7] = biological target: Liver X receptor (LXR alpha AND LXR beta) (Homo sapiens) (UniProt Q13133+P55055); assay: Selectivity of human recombinant LXRalpha over human recombinant LXRbeta; assay type: protein assay
[8] = biological target: T1, Oxysterols receptor LXR-beta (Homo sapiens); assay: Activity of human recombinant LXRbeta ligand binding domain-mediated transcriptional activity in human HEK293 cells with Gal4 reporter plasmid at 30 uM by luciferase reporter assay; assay type: cell-based
Procedure, shortened: as §1

[9] = biological target: T4, Oxysterols receptor LXR-alpha (Homo sapiens); assay: Activity of human recombinant LXRalpha ligand binding domain-mediated transcriptional activity in human HEK293 cells with Gal4 reporter plasmid by luciferase reporter assay; assay type: cell-based
Procedure, shortened: as §1

[10] = biological target: T1, Oxysterols receptor LXR-beta (Homo sapiens); assay: Activity of human recombinant LXRbeta ligand binding domain-mediated transcriptional activity in human HEK293 cells with Gal4 reporter plasmid by luciferase reporter assay; assay type: cell-based
Procedure, shortened: as §1

[11] = biological target: T1, Oxysterols receptor LXR-beta (Homo sapiens); assay: Activity of human recombinant LXRbeta ligand binding domain-mediated transcriptional activity in human HEK293 cells with Gal4 reporter plasmid at 100 uM by luciferase reporter assay; assay type: cell-based
Procedure, shortened: as §1

[12] = biological target: T4, Oxysterols receptor LXR-alpha (Homo sapiens); assay: Activity of human recombinant LXRalpha ligand binding domain-mediated transcriptional activity in human HEK293 cells with Gal4 reporter plasmid at 100 uM by luciferase reporter assay; assay type: cell-based
Procedure, shortened: as §1

[13] = biological target: T4, Oxysterols receptor LXR-alpha (Homo sapiens); assay: Displacement of [3H2]F3-methyl AA from human recombinant LXRalpha expressed in Escherichia coli BL21 cells at 100 uM
[14] = biological target: T1, Oxysterols receptor LXR-beta (Homo sapiens); assay: Displacement of [3H2]F3-methyl AA from human recombinant LXRbeta expressed in Escherichia coli BL21 cells at 100 uM

## CC(C)[C@H](C)[C@@]1(C)C[C@@H]1[C@@H](C)[C@H]1CC[C@H]2[C@@H]3C[C@@H](O)[C@@]4(O)C[C@@H](O)CC[C@]4(C)[C@@]3(O)[C@H](O)C[C@]12C
[1]
  LC50: 200 nM
[2]
  EC50: 50 nM
[3]
  Activity: inactive

## C=C(CC[C@@H](C)[C@H]1CC[C@H]2[C@@H]3[C@@H](O)[C@@H](O)[C@@]4(O)C[C@@H](O)CC[C@]4(C)[C@H]3CC[C@]12C)C(C)C
[2]
  EC50: 170 nM
[3]
  Activity: inactive

## C=C(C)[C@@H]1CC[C@]2(C(=O)O)CC[C@]3(C)[C@H](CC[C@@H]4[C@@]5(C)CC[C@H](O)C(C)(C)[C@@H]5CC[C@]43C)[C@@H]12 [BETULINIC ACID]
[1]
  LC50: > 25000 nM
[4]
  EC50: > 50 µM
[2]
  EC50: > 50000 nM

## CC(C)CCC[C@@H](C)[C@H]1CC[C@H]2C3=CC(=O)[C@H]4C[C@@H](O)CC[C@]4(C)[C@@]3(O)CC[C@]12C [VIPERIDONE]
[2]
  EC50: > 15000 nM

## CC(C)=CCC[C@@H](C)[C@H]1C[C@H](O)[C@@]2(C)C3=CC[C@H]4C(C)(C)[C@@H](O)CC[C@]4(C)C3=CC[C@]12C
[1]
  LC50: > 15000 nM
[4]
  EC50: > 50 µM
[5]
  fold change (FC): 8
[2]
  EC50: 30 nM

## CC(C)[C@H](C)[C@@]1(C)C[C@@H]1[C@@H](C)[C@H]1CC[C@H]2[C@@H]3CC=C4C[C@@H](O)CC[C@]4(C)[C@@]3(O)[C@H](O)C[C@]12C
[1]
  LC50: 50000 nM
[6]
  fold change (FC): 10.1
[7]
  fold change (FC): 40
[2]
  EC50: 450 nM
[8]
  Activity: inactive

## C[C@]1(C(=O)O)CCC[C@]2(C)c3cc(O)ccc3CC[C@@H]12 [PODOCARIC ACID]
[1]
  LC50: > 50000 nM
[4]
  EC50: > 50 µM
[2]
  EC50: > 50000 nM

## C=C[C@@]1(C)CC=C2[C@@H](CC[C@@H]3[C@](C)(C(=O)NCC45CC6CC(CC(C6)C4)C5)CCC[C@@]23C)C1
[1]
  LC50: > 50000 nM
[4]
  EC50: > 50 µM
[2]
  EC50: > 50000 nM

## CC(=O)Oc1ccc2c(c1)[C@@]1(C)CCC[C@](C)(C(=O)OC(=O)[C@@]3(C)CCC[C@]4(C)c5cc(OC(C)=O)ccc5CC[C@@H]34)[C@@H]1CC2 [ACETYL PODOCARPIC ACID ANHYDRIDE]
[1]
  LC50: 1 nM
[4]
  EC50: < 0.003 µM
[9]
  fold change (FC): 50
[2]
  EC50: 1 nM
[10]
  fold change (FC): 85

## C/C(=C\CC[C@@H](C)[C@H]1CC[C@@]2(C)[C@@H]3CC=C4[C@@H](CC[C@@H](O)C4(C)C)[C@]3(C)CC[C@]12C)C(=O)O [ROSACEA ACID B]
[1]
  LC50: 390 nM
[4]
  EC50: > 50 µM
[2]
  EC50: > 50000 nM

## C=C[C@@]1(C)CC=C2[C@@H](CC[C@@H]3[C@](C)(C(=O)O)CCC[C@@]23C)C1
[1]
  LC50: 1490 nM
[11]
  fold change (FC): 5.6
[4]
  EC50: > 50 µM
[12]
  fold change (FC): 15.9
[2]
  EC50: 180 nM

## CC(C)CC[C@@H](O)[C@@H](C)[C@H]1CC[C@H]2[C@@H]3CC=C4C[C@@H](O)CC[C@]4(C)[C@H]3CC[C@]12C [22(R)-HYDROXYCHOLESTEROL]
[4]
  EC50: > 15 µM
[9]
  fold change (FC): 4
[2]
  EC50: > 15000 nM
[10]
  fold change (FC): 8
[13]
  Activity: 70%
[14]
  Activity: 60%

## CCCc1c(OCCCSc2ccc(CC(=O)O)cc2Cl)ccc2c(C(F)(F)F)noc12
[1]
  LC50: 25 nM
[9]
  fold change (FC): 20
[10]
  fold change (FC): 35

## C=C[C@@]1(C)CC=C2[C@@H](CC[C@@H]3[C@](C)(CO)CCC[C@@]23C)C1
[1]
  LC50: 730 nM
[4]
  EC50: > 50 µM
[2]
  EC50: 390 nM
